Published values pooled from the literature.
Target: Platelet-derived growth factor receptor beta (PDGFRB, Homo sapiens, UniProt P09619)

| Compound | read-out | action | technique | concentration | quantity | result |
| --- | --- | --- | --- | --- | --- | --- |
| CC(C)c1ccc(NC(=O)c2cccs2)c(-c2nc3ccccc3[nH]c2=O)c1 | enzyme activity | inhibitor |  | 1 µM | activity vs control | 105% |
| N#CCCc1ccc2c(c1)-c1[nH]c3ccc([N+](=O)[O-])cc3c1CC(=O)N2 | cell-free assay |  |  | 0.5 µM | remaining signal | 83.9% |
| Cc1noc([C@H]2C[C@@H](c3ccc(C(F)(F)F)cc3)CN(C(=O)N3CCS(=O)(=O)C3)C2)n1 | cell-free assay |  | competition with immobilised ligand | 1 µM | remaining binding | 100% |
| COc1cc2nccc(Oc3ccc(NC(=O)c4c5n(n(-c6ccc(F)cc6)c4=O)CCCC5)cc3)c2cc1OC | enzyme activity | inhibitor |  | 0.1 µM | inhibition | 6% |
| CC/C(=N\NC(=O)NCc1cccc(O)c1)c1ccc(O)c(C)c1O | enzyme activity | inhibitor |  | 0.1 µM | inhibition | 4.5% |
| COc1cc2ncnc(Nc3ccc(Oc4ccccc4)c(C)c3C)c2cc1OC | enzyme activity | inhibitor |  | 1 µM | inhibition | 6% |
| O=C(NCCCC1CCCCC1)c1ccc(CNC(=O)c2cnn(-c3ccccc3)c2C(F)(F)F)cc1 | cell-free assay |  | competition with immobilised ligand | 0.1 µM | remaining binding | 100% |
| O=[N+]([O-])c1cccc2[nH]c(CNc3nc(N4CCOCC4)nc4c3ncn4-c3ccsc3)nc12 | binding |  | competition with immobilised ligand | 10 µM | binding vs control | 8.2% |
| CS(=O)(=O)N1CCCC(NC(=O)[C@H](CCC2CCCCC2)NC(=O)c2ccc(CNc3ncnc4c3nnn4-c3ccccc3)cc2)C1 (some centres unmarked) | cell-free assay |  | competition with immobilised ligand | 0.1 µM | remaining binding | 86% |
| Cc1ccc(C(=O)NCc2ccsc2)cc1C#Cc1cn(C(C)C)c2ncnc(N)c12 | enzyme activity | inhibitor |  | 1 µM | activity vs control | 20% |
| Oc1cccc(-c2nc(N3CCOCC3)c3oc4ncccc4c3n2)c1 | cell-free assay |  |  | 0.5 µM | remaining signal | 99.2% |
| CS(=O)(=O)Nc1cccc(-c2csc(NC(=O)CSc3nc4nccnc4c(=O)n3CCc3ccccc3)n2)c1 | enzyme activity | inhibitor |  | 10 µM | inhibition | 7% |
| CCCOc1ccc([C@@H]2[C@@H](C(=O)O)[C@H](c3ccc4c(c3)OCO4)CN2CC(=O)Nc2c(CC)cccc2CC)cc1 | cell-free assay |  | competition with immobilised ligand | 1 µM | remaining binding | 100% |
| CCCS(=O)(=O)Nc1ccc(F)c(C(=O)c2c[nH]c3ncc(-c4ccc(Cl)cc4)cc23)c1F | enzyme activity | inhibitor |  | 1 µM | inhibition | < 20% |
| Cc1ccc(NC(=O)c2ccc(CN3CCN(C)CC3)cc2)cc1Nc1nccc(-c2cccnc2)n1 | enzyme activity | inhibitor |  | 0.5 µM | activity vs control | 39.1% |
| O=C(Nc1cnn(-c2csc(C(=O)NC3COC3)c2)c1)Nc1ccccc1Cl | enzyme activity | inhibitor |  | 5 µM | remaining activity | 107% |
| O=C1c2ccccc2-c2n[nH]c3cccc1c23 | enzyme activity | inhibitor |  | 0.5 µM | activity vs control | 85.1% |
| O=C(Nc1cccnn1)N1CCC(=Cc2cccc(Oc3ccc(C(F)(F)F)cn3)c2)CC1 | cell-free assay |  | competition with immobilised ligand | 1 µM | remaining binding | 97% |
| CC(C)(O)[C@H]1CC[C@H](Nc2ccc3ncc(-c4cccc(C(F)(F)F)c4)n3n2)CC1 | enzyme activity | inhibitor |  | 1 µM | remaining activity | 81% |
| Cc1ccc(C(=O)Nc2ccc(CN3CCN(C)CC3)c(C(F)(F)F)c2)cc1C#Cc1cnc2cccnn12 | enzyme activity | inhibitor |  | 23.5 nM | remaining activity | 1.6% |
| CN(C)c1ncnc(-c2ccc3nc(Nc4cc(CN5CCN(C(=O)CC(F)(F)F)CC5)ccn4)[nH]c3c2)c1Cl | cell-free assay |  | competition with immobilised ligand | 1 µM | remaining binding | 100% |
| Cc1ccc(Nc2nccc(N(C)c3ccc4c(C)n(C)nc4c3)n2)cc1S(N)(=O)=O | enzyme activity | inhibitor |  | 0.3 µM | inhibition | 64% |
| COc1cccc(CNC(=O)c2nc3scc(COCc4ccc(C(=O)O)cc4)c3c(=O)[nH]2)c1 | cell-free assay |  | competition with immobilised ligand | 1 µM | remaining binding | 99% |
| O=c1cc(-c2cccc3c2Sc2ccccc2S3)oc(N2CCOCC2)c1 | enzyme activity | inhibitor |  | 0.5 µM | remaining activity | 102% |
| Cc1[nH]c(/C=C2\C(=O)Nc3ccc(F)cc32)c(C)c1C(=O)N[C@H]1CCN(C(=O)N(C)C)C1 | enzyme activity | inhibitor |  | 0.1 µM | remaining activity | 97% |
| COc1cc2c(cc1OC)-c1[nH]nc(Nc3cccc(F)c3)c1C2 | cell-free assay |  |  | 0.5 µM | remaining signal | 45.3% |
| Cc1cnc(NC2CCOCC2)nc1-n1cnc(C(=O)NC(CN)c2cc(F)cc(Cl)c2)c1 (centres unmarked) | enzyme activity | inhibitor | radiometric | 1 µM | remaining activity | 92% |
| CC(C)(O)c1cncc(-c2nc3ccc(F)cc3n2C2CC2)c1 | cell-free assay |  | competition with immobilised ligand | 1 µM | remaining binding | 100% |
| O=c1c2ccccc2[nH]c(=S)n1CCN1CCC(=C(c2ccc(F)cc2)c2ccc(F)cc2)CC1 | enzyme activity | inhibitor |  | 0.5 µM | remaining activity | 112% |
